In ChEMBL document CHEMBL1124801, “Novel 3-hydroxy-2(1H)-pyridinones. Synthesis, iron(III)-chelating properties, and biological activity” (J Med Chem, 1990):

Tests used:
Type in all cases: physicochemical
[1] = Distribution coefficient and iron(III) complex was measured at an aqueous phase buffered at pH 7.4 and octanol; conditions: octanol/water
In short: (§1)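 Spectrophotometric partition: ligands at about 0.1 mM in 20 mM Tris-HCl pH 7.4 shaken overnight with octan-1-ol at 25 °C. Octanol volume chosen to lower aqueous absorbance by 30–70%; three preparations used. Aqueous spectra read at 250–350 nm for free ligands and 350–600 for iron(III) complexes, the complexes formed with over 10-fold ligand excess over iron(III).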

[2] = Distribution coefficient was measured at an aqueous phase buffered at pH 7.4 and octanol; conditions: octanol/water; in short: as §1
[3] = pKa values was measured by spectrophotometric method
[4] = pKa values were measured by spectrophotometric method

Row | SMILES | Distribution coefficient [1] | Distribution coefficient [2] | pKa [3] | pKa [4]
1 | CCCCn1cccc(O)c1=O | > 1000 | 16 |  | 
2 | CCCNC(=O)Cn1cccc(O)c1=O | 0.35 | 0.57 | 8.75 | 
3 | CNC(=O)Cn1cccc(O)c1=O | 0.001 | 0.07 |  | 
4 | CC(C)n1cccc(O)c1=O | 234 | 6.17 |  | 
5 | Cn1cccc(O)c1=O | 0.12 | 0.6 |  | 
6 | CCCn1cccc(O)c1=O | 24.6 | 4.92 |  | 
7 | CCNC(=O)Cn1cccc(O)c1=O | 0.035 | 0.18 |  | 
8 | CCn1cccc(O)c1=O | 1.67 | 1.57 |  | 8.99
9 | CCCCNC(=O)Cn1cccc(O)c1=O | 3.74 | 2.12 |  | 
10 | O=C(Cn1cccc(O)c1=O)NCCN(CCNC(=O)Cn1cccc(O)c1=O)CCNC(=O)Cn1cccc(O)c1=O | 0.008 | 0.025 | 8.7 | 
11 | CC(C)NC(=O)Cn1cccc(O)c1=O | 0.11 | 0.46 |  | 
12 | CC(=O)N(O)CCCCCNC(=O)CCC(=O)N(O)CCCCCNC(=O)CCC(=O)N(O)CCCCCN [DEFEROXAMINE] | 0.03 | 0.07 |  | 
